RanGTP-Impb inh = disruptors of Ran-importin-beta complex formation – biochemical, FRET, CFP-Ran, YFP-importin-beta, homogeneous, primary screen | cell-free CFP-Ran/YFP-importin-beta FRET ratio | inhibition, % (test concentration not listed) | 1.1% of 300,000 active;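 active = more than half of the replicate wells show a fall in the fluorescence ratio signal beyond about 16%, limit read from the data, passing the limit was not always enough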
Runt-SMMHC FRET = inhibitors of human RUNX1 Runt domain binding to CBFb-SMMHC; Q01196+Q13951; Cerulean-Runt/Venus-CBFb-SMMHC FRET ratio 530/480, 1 h; inhibition, % at 20 µM; 0.74% of 220,000 active; AID 1434;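 active = mean inhibition across duplicate retests at 20 µM reaching about 50%, limit read from the data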;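 note: inhibitors lower the FRET ratio by blocking Runt binding to CBFb-SMMHC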
Target sequence (Q01196 whole entry, looked up, the tested form may be a part): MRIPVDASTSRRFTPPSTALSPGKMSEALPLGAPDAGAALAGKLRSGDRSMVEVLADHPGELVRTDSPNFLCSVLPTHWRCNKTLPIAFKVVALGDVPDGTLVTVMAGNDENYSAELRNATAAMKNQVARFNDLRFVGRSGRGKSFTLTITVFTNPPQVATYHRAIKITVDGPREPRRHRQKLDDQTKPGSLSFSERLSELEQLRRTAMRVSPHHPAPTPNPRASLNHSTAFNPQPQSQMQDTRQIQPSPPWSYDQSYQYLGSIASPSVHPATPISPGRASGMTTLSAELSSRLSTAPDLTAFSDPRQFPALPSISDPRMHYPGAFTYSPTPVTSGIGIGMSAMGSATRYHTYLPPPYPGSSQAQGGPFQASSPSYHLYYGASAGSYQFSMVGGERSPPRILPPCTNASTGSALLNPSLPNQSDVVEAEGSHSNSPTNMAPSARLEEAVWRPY
Target sequence (Q13951 whole entry, looked up, the tested form may be a part): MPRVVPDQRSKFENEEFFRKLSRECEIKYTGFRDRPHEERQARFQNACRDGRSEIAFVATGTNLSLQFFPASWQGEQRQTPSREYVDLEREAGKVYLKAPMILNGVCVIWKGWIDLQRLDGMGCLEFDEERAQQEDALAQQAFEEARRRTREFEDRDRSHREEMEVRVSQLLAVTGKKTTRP
Runt-CBFb FRET = blocks binding of human RUNX1 Runt domain to CBFb; Cerulean-Runt/Venus-CBFb FRET ratio 530/480, 1 h; inhibition, % at 20 µM; AID 1496; 0.46% of 220,000 active;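 active = inhibition over about 50% at 20 µM in the single-dose screen, limit read from the data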
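test system = Cerulean-tagged RUNX1 Runt domain (FRET donor) fusion protein | reagent = Venus-CBFb binding partner, 100 nM | incubation = protein complex preformed 1 h, compound exposure 1 h, room temperature, dark | detection = FRET fluorescence | read-out basis = loss of energy transfer signal | controls = 5 µM unlabeled CBFb as full-inhibition high control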
CaV13 ICDI inh = Primary screen for inhibitors of IQ motif and Ca2+-dependent inactivation inhibitor domain binding in CACNA1D, Förster resonance energy transfer in living cells, …; 0.098% of 340,000 active; HEK cells, CFP/YFP FRET ICDI-IQ, plate reader, 10 min; percent FRET-ratio fall versus neutral wells; inhibition, % at 12.3 µM;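 active = mean replicate inhibition of at least 30% and at least 1% of replicates passing that level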
Runt-CBFb TRFRET = Runt-CBFb binding inhibition; shares compounds with Runt-CBFb FRET; TR-FRET RUNX1 Runt domain-CBFb binding; inhibition, % at 20 µM; 20% of 480 active; in the data active = inhibition above about 40%
Hits are given with their value. Sampled rows, rich in hits. Any-hit rate of the full collection: about 1.2%.

CCN(Cc1cc(=O)oc2cc(C)ccc12)c1ccccc1 was read as RanGTP-Impb inh inactive and CaV13 ICDI inh inactive.
Screening O=C(COc1cccc(Cl)c1Cl)Nc1ccc2c(c1)CCC2 returned RanGTP-Impb inh inactive, Runt-SMMHC FRET inactive, Runt-CBFb FRET 63.1, CaV13 ICDI inh inactive and Runt-CBFb TRFRET inactive.
CCOC(=O)c1ccc(N2C(=O)c3n[nH]c(C)c3C2c2cccnc2)cc1 (centres undefined) was read as RanGTP-Impb inh inactive, Runt-SMMHC FRET inactive and Runt-CBFb FRET inactive.
`COC(=O)c1ccc(C(=O)OC)c(NC(=O)Oc2ccccc2)c1` gave RanGTP-Impb inh inactive, Runt-SMMHC FRET 131.9, Runt-CBFb FRET 66.4, CaV13 ICDI inh inactive and Runt-CBFb TRFRET inactive.
Screening Cc1ccc(/C=C/C(=O)N2CCN(c3ccc(F)cc3)CC2)o1 returned RanGTP-Impb inh inactive, Runt-SMMHC FRET inactive, Runt-CBFb FRET 51.0, CaV13 ICDI inh inactive and Runt-CBFb TRFRET inactive.
Screening Fc1ccccc1C1CC(c2ccco2)=Nc2ccccc2S1 (centres undefined) returned RanGTP-Impb inh inactive, Runt-SMMHC FRET inactive, Runt-CBFb FRET 50.4, CaV13 ICDI inh inactive and Runt-CBFb TRFRET inactive.
For O=C(CCc1ccccc1)Nc1cc(S(=O)(=O)N2CCOCC2)ccc1N1CCCC1 the results were CaV13 ICDI inh inactive.
`CCn1c2ccccc2c2nc3ccccc3nc21` gave RanGTP-Impb inh inactive, Runt-SMMHC FRET inactive and Runt-CBFb FRET inactive.
Screening COc1ccc(Oc2cccc3c2S(=O)(=O)N(C2CC2)C[C@@H](COCc2ccccc2)O3)cc1 returned CaV13 ICDI inh inactive.
CCC1CCCCN1C(=O)CSc1nc(N)c(NC(=O)c2ccco2)c(=O)[nH]1 (centres undefined) was read as RanGTP-Impb inh inactive, Runt-SMMHC FRET inactive, Runt-CBFb FRET 63.1, CaV13 ICDI inh inactive and Runt-CBFb TRFRET inactive.
For CNC(=O)/C(C#N)=C/c1c(N(Cc2ccccc2)Cc2ccccc2)nc2c(C)cccn2c1=O the results were RanGTP-Impb inh inactive, Runt-SMMHC FRET 115.1, Runt-CBFb FRET 62.4, CaV13 ICDI inh inactive and Runt-CBFb TRFRET inactive.
Screening COC(=O)c1ccc(C(=O)OC)c(N)c1 returned Runt-SMMHC FRET 109.5, Runt-CBFb FRET 67.6 and Runt-CBFb TRFRET 42.8.
Cc1cc(C)cc(OCCCN2CCC(C(O)(c3ccccc3)c3ccccc3)CC2)c1 was read as CaV13 ICDI inh inactive.
Screening CC(=O)Nc1ccc(S(=O)(=O)N2CCN(c3cc(C(F)(F)F)ccn3)CC2)cc1 returned RanGTP-Impb inh inactive, Runt-SMMHC FRET inactive, Runt-CBFb FRET 56.2, CaV13 ICDI inh inactive and Runt-CBFb TRFRET 75.5.
For O=CN/C=C/c1cc(O)ccc1O the results were Runt-SMMHC FRET 58.7, Runt-CBFb FRET 64.6 and Runt-CBFb TRFRET inactive.
Screening O=C1C(Cl)=C(Nc2ccc3cn[nH]c3c2)C(=O)c2ccccc21 returned RanGTP-Impb inh inactive, Runt-SMMHC FRET inactive, Runt-CBFb FRET 51.2, CaV13 ICDI inh inactive and Runt-CBFb TRFRET inactive.
`Cc1ccc2cc3c(NC(=O)c4cccnc4)nn(C)c3nc2c1` gave RanGTP-Impb inh inconclusive, Runt-SMMHC FRET inactive and Runt-CBFb FRET inactive.
`COc1ccc([N+](=O)[O-])cc1NC(=O)CSc1nc(C)cc(C)n1` gave RanGTP-Impb inh inactive, Runt-SMMHC FRET inactive, Runt-CBFb FRET 57.3, CaV13 ICDI inh inactive and Runt-CBFb TRFRET inactive.
Screening Cc1ccc(C(=O)c2sc3nsc(C)c3c2N)cc1 returned RanGTP-Impb inh inactive, Runt-SMMHC FRET inactive, Runt-CBFb FRET 50.0, CaV13 ICDI inh inactive and Runt-CBFb TRFRET 44.5.
Cc1cc2oc(=O)cc(CN3CCOCC3)c2cc1C(C)C was read as RanGTP-Impb inh inactive and CaV13 ICDI inh inactive.
`N#CC1=C(N)Oc2cc3ccccc3cc2C1c1cccnc1` (centres undefined) gave RanGTP-Impb inh inactive, Runt-SMMHC FRET inactive and Runt-CBFb FRET inactive.
For Cc1ccc(CN/C=C/C(=O)c2ccc(Br)cc2)cc1 the results were RanGTP-Impb inh inactive, Runt-SMMHC FRET inactive and Runt-CBFb FRET inactive.
Screening CCOC(=O)C1=C(C)N(c2ccc(C)cc2)C(=O)/C1=C\c1ccc(O)c(OC)c1 returned RanGTP-Impb inh inactive, Runt-SMMHC FRET inactive, Runt-CBFb FRET 56.9, CaV13 ICDI inh inactive and Runt-CBFb TRFRET inactive.
Screening Cc1ccc(C2=Nc3ccccc3SC(c3cccc([N+](=O)[O-])c3)C2)cc1 (centres undefined) returned RanGTP-Impb inh inactive, Runt-SMMHC FRET inactive, Runt-CBFb FRET 52.3, CaV13 ICDI inh inactive and Runt-CBFb TRFRET inactive.
CCOC(=O)c1ccc(N2C(=O)c3n[nH]c(-c4ccco4)c3C2c2ccc([N+](=O)[O-])cc2)cc1 (centres undefined) was read as RanGTP-Impb inh inactive, Runt-SMMHC FRET inactive, Runt-CBFb FRET 68.0, CaV13 ICDI inh inactive and Runt-CBFb TRFRET inactive.
Screening COc1ccc(C2=CC(=O)C=CC2=O)cc1 returned RanGTP-Impb inh inactive, Runt-SMMHC FRET 85.8, Runt-CBFb FRET 68.5 and Runt-CBFb TRFRET inactive.
For O=C(CSc1nnc(CNC(=O)c2ccco2)o1)Nc1nc2ccccc2s1 the results were RanGTP-Impb inh inactive, Runt-SMMHC FRET inactive, Runt-CBFb FRET 55.8, CaV13 ICDI inh inactive and Runt-CBFb TRFRET 63.7.
For C=CCn1c(-c2cccs2)nc2nc3ccccc3nc21 the results were RanGTP-Impb inh inactive, Runt-SMMHC FRET 126.1, Runt-CBFb FRET 55.3, CaV13 ICDI inh inactive and Runt-CBFb TRFRET inactive.
`C[C@H]1CN([C@@H](C)CO)S(=O)(=O)c2ccc(Br)cc2O[C@H]1CN(C)C(=O)c1ccccc1F` gave CaV13 ICDI inh inactive.
`COc1ccc(-n2c(N)c(C(=O)Nc3c(C)n(C)n(-c4ccccc4)c3=O)c3nc4ccccc4nc32)cc1` gave RanGTP-Impb inh inactive, Runt-SMMHC FRET inactive, Runt-CBFb FRET inactive and CaV13 ICDI inh inactive.
N#CC1(NC(=O)CN2CCc3ccccc3C2)CCCC1 was read as Runt-SMMHC FRET inactive, Runt-CBFb FRET inactive and CaV13 ICDI inh inactive.
`Oc1csc(Cc2nc(-c3ccc(-c4ccccc4)cc3)cs2)n1` gave RanGTP-Impb inh inactive, Runt-SMMHC FRET inactive, Runt-CBFb FRET inactive and CaV13 ICDI inh inactive.
For OCCCCc1nccc2c1[nH]c1ccccc12 the results were RanGTP-Impb inh inactive, Runt-SMMHC FRET inactive, Runt-CBFb FRET inactive and CaV13 ICDI inh inactive.
For Cc1ccc(C(=O)n2nnc3ccccc32)cc1[N+](=O)[O-] the results were RanGTP-Impb inh inactive, Runt-SMMHC FRET inactive, Runt-CBFb FRET 88.9, CaV13 ICDI inh inactive and Runt-CBFb TRFRET inactive.
Screening CC(=O)NC1CC2CCCC(C1)N2C(=O)Nc1cccc(Cl)c1 (centres undefined) returned CaV13 ICDI inh inactive.
